Assay outcomes: PubChem BioAssay, several laboratories
GRK2 aptamer HTS: inhibitors of human GRK2 displacing RNA aptamer. P25098. bead flow cytometry, FAM-aptamer displacement from GRK2. inhibition of aptamer binding, % at 10 µM. actives 0.59% (n = 330,000). AID 488847;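 active = inhibition of aptamer binding above 40%, roughly 3 SD of noise, on plates passing a quality check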;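 also: median bead fluorescence of bound FAM aptamer so fluorescent compounds give negative values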
Target sequence (P25098 whole entry, looked up): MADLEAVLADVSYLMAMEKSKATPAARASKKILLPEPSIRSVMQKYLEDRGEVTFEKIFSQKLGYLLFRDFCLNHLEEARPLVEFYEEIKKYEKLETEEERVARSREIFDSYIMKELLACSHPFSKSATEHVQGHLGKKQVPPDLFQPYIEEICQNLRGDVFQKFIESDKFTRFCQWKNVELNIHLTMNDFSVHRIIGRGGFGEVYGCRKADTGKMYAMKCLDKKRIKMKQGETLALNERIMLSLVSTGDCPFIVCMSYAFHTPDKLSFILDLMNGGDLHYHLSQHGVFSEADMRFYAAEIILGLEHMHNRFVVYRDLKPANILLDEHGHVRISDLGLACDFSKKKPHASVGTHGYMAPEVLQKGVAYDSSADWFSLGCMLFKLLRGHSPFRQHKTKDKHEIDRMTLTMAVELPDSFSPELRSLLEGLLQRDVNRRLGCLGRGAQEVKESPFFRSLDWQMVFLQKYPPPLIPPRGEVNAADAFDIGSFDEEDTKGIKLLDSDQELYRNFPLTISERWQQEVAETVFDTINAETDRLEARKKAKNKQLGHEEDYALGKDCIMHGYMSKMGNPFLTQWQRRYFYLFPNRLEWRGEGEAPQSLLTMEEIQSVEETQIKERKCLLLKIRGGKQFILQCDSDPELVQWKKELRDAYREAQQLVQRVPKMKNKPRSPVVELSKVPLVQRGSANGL
Scp1 inh: inhibitors of human Scp-1 phosphatase; Q9GZU7; Recombinant Scp1, phosphopeptide, malachite green phosphate absorbance; inhibition, % at 20 µM; actives 0.88% (n = 340,000); AID 493091;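 active = inhibition above about 50% at 20 µM, limit read from the data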;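 also: plate controls were DMSO wells with enzyme for no effect and wells lacking enzyme for full effect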
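Incubation: 45 min enzyme reaction at room temperature / System: truncated SCP-1 phosphatase (76-261aa) / Reagent: Phospho 17-mer peptide substrate / Buffer or medium: Acidic Tris acetate buffer with magnesium and detergent / Signal: absorbance at 630 nm / Doses: one concentration, 20 µM, with 1.0% DMSO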
STEP block: inhibitors of human striatal-enriched phosphatase STEP; P54829; recombinant STEP, OMFP fluorogenic substrate, fluorescence; inhibition, % at 20 µM; actives 0.25% (n = 360,000);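 active = inhibition at 20 µM, scaled per plate between control wells, above about 37%, limit read from the data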;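 also: 0% = DMSO with enzyme and substrate and 100% = substrate only without enzyme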
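System: STEP (striatal-enriched tyrosine phosphatase) enzyme, cell-free; medium: Bis-Tris pH 6.0 buffer with DTT, detergent; dosing: 20 µM, 1% DMSO; times: reaction 20 min, ambient temperature; detection: fluorescence, 480/540 nm; read-out basis: normalized % inhibition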
LMPTP inh: blocks human LMPTP phosphatase | recombinant LMPTP-A, OMFP fluorogenic substrate, fluorescence intensity | inhibition, % at 20 µM | actives 0.22% (n = 360,000) | AID 651560;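 active = compounds that cut the enzyme signal by at least half of the control window in the single-dose screen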;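 also: plate controls were DMSO wells with enzyme plus substrate for no effect and substrate without enzyme for full effect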
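Test system – LMPTP-A phosphatase enzyme · Quantity – 0.625 nM LMPTP-A final · Reagent – OMFP substrate, 400 µM final · Dosing – one test concentration per compound, 20 µM, with 3% DMSO overall · Timing – 50 min enzyme reaction at room temperature, protected from light · Detection – fluorescence intensity · Controls – substrate-only low control, DMSO enzyme-plus-substrate high control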
DNMT1 inh: DNMT1 (human) enzyme inhibition; DNMT1 molecular beacon, Hinp1I cleavage, fluorescence; AID 588458; P26358; actives 0.83% (n = 360,000); inhibition (reported as % activation of signal), % at 10 µM; in the data active = inhibition above about 50%
SUMO1 PPI mod: SUMO1-SIM interaction modulation. SUMO1 binding to a labelled peptide, TR-FRET, 1 h. inhibition, % at 20 µM. actives 0.33% (n = 360,000). AID 602429; in the data active = inhibition above about 37%
GRK2 CP1: human GRK2 inhibition confirmation, cherry pick 1. shares compounds with GRK2 aptamer HTS. bead-bound GRK2, FAM-aptamer displacement, flow cytometry. aptamer displacement, % at 10 µM. actives 4% (n = 2,000);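 active = aptamer displacement above 40%, near three times the noise of non-fluorescent compounds, on plates passing quality checks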;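 also: negative values mostly reflect intrinsic compound fluorescence rather than true enhancement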
Aptamer quench 1: quenches fluorescent RNA aptamer, GRK2 hit artifact. shares compounds with GRK2 aptamer HTS. Fluorescent RNA aptamer beads, quenching, flow cytometry; hits give high values. fluorescence change (kMESF span), kMESF (no concentration beside the values). 110 tested, under 10 active. AID 504521;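 active = compounds whose bead fluorescence drops by more than 37 kMESF across the dose range, marking them as dye quenchers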
FAM quench CP1: quenches fluorescent RNA aptamer, GRK2 hit artifact; AID 504580; 2,000 tested, under 10 active; shares compounds with GRK2 aptamer HTS; fluorescence response (% of DMSO), % at 10 µM; Carboxyfluorescein RNA aptamer on beads, flow cytometry quenching; hits give low values;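 active = compounds that quench the bead-bound fluorescent RNA probe, cutting fluorescence to under half of the solvent control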;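 also: counterscreen run without GRK2 so only probe quenching by compound is measured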
Scp-1 conf: Scp-1 (human) inhibition, single-dose confirmed | recombinant SCP-1 catalytic domain, phosphate release, malachite green absorbance | shares compounds with Scp1 inh | actives 61% (n = 2,500) | inhibition, % at 20 µM;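 also: plate controls were DMSO with enzyme for no effect and buffer wells lacking enzyme for full effect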
Scp-1 MG ctr: colorimetric interference in Scp-1 counter-screen | shares compounds with Scp1 inh | Colorimetric interference counterscreen, malachite green absorbance 630 nm | apparent inhibition (interference), % at 20 µM | 2,500 tested, under 10 active | AID 540313;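 also: compounds added after enzyme reaction finished so only phosphate colour detection is probed; plate controls were DMSO wells with completed Scp-1 reaction for no effect and substrate wells lacking enzyme for full effect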
Scp1 DSF: binds human Scp-1, shifting its melting temperature; shares compounds with Scp1 inh; Recombinant SCP1, Sypro Orange thermal shift Tm; thermal shift relative to vanadate control, % at 40 µM; actives 25% (n = 1,500);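 active = substances whose mean melting-temperature shift, as a percentage of the reference inhibitor's shift, reaches about 5.3%, limit read from the data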;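 also: 0% = Tm of DMSO wells and 100% = Tm with sodium orthovanadate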
DNMT1 confirm: DNMT1 inhibition confirmation, single concentration; shares compounds with DNMT1 inh; DNMT1 molecular beacon HinP1I cleavage, fluorescence; inhibition, % at 10 µM; actives 8% (n = 2,300);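 active = average inhibition of at least 30% in the single-concentration confirmation test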
DNMT1 interf: beacon fluorescence artifact counter-screen; shares compounds with DNMT1 inh; DNMT1 molecular beacon spectral interference counterscreen, fluorescence 485/520; activation (fluorescence interference), % at 10 µM; actives 1% (n = 2,300); AID 602387;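 active = activation of at least 30% at 10 µM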;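 also: DNMT1 catalytic domain with a HinP1I cleavage step and a FAM/dabcyl DNA beacon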
STEP conf: confirmation of human STEP phosphatase inhibitors; actives 32% (n = 520); shares compounds with STEP block; inhibition, % at 20 µM; AID 623866; recombinant STEP, OMFP fluorogenic substrate, fluorescence; call rule not given here;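 also: 0% = enzyme with substrate plus DMSO and 100% = substrate without enzyme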
* marks the source's active call; other numbers are inactive results; . = no result shown. An excerpt weighted towards active compounds, which were near 2.1% of everything screened.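 The calls were made as follows, unless noted: active = inhibition of at least 30% at 20 µM; inactive = the rest.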

SMILES	GRK2 aptamer HTS	Scp1 inh	STEP block	LMPTP inh	DNMT1 inh	SUMO1 PPI mod	Scp-1 conf	Scp-1 MG ctr	Scp1 DSF	others
CCCC/C(O)=C1\C(=O)CC(C)(C)CC1=NCCCCCC(=O)O	3	0	2	0	1	-5	.	.	.
O=C(NNC(=O)c1ccccc1-n1cccc1)c1ccc(Cl)nc1	0	3	1	0	7	1	.	.	.
O=C(CCS(=O)(=O)c1ccc(Br)cc1)N1CCN(c2ccccc2)CC1	29	15	2	-1	28	0	.	.	.
COc1ccc(/C=N/Nc2ncc(Br)cn2)c(OC)c1	45*	57*	15	11	20	-6	38*	3	-17	GRK2 CP1=25;FAM quench CP1=99
C/C(=N\NC(=O)c1ccc(OC2OCCOC2Oc2ccc(C(=O)N/N=C(\C)c3ccncc3)cc2)cc1)c1ccncc1 (stereo not drawn)	50*	14	45*	66*	34	78*	.	.	.	GRK2 CP1=37;FAM quench CP1=99;STEP conf=-5
C[C@H](CO)N1C[C@H](C)[C@@H](CN(C)Cc2ccc(C(=O)O)cc2)Oc2c(NS(=O)(=O)c3cccs3)cccc2C1=O	2	50*	5	-1	1	5	-5	-18	.
CCc1ccc(NC(=O)COC(=O)/C=C/c2ccco2)cc1	70*	67*	18	5	50*	-7	63*	0	0	GRK2 CP1=19;FAM quench CP1=97;DNMT1 confirm=3;DNMT1 interf=3
COc1ccc(N2Cc3cccc(C(=O)N4CCOCC4)c3C2=O)cc1	2	1	5	-2	0	0	.	.	.
COCCN(C(=O)c1cc2c(s1)CCC2)c1c(N)n(CC(C)C)c(=O)[nH]c1=O	43*	46	4	6	61*	6	.	.	.	GRK2 CP1=17;FAM quench CP1=99;DNMT1 confirm=7;DNMT1 interf=5
O=C(O)c1ccc(-n2c(-c3cc(-c4ccco4)[nH]n3)n[nH]c2=S)cc1	80*	67*	6	-2	43	27	69*	-8	-6	GRK2 CP1=4;FAM quench CP1=99
O=C(Nc1cccc(-c2nc3ncccc3o2)c1)c1sc2cc(Cl)ccc2c1Cl	75*	95*	90*	51*	16	4	57*	-12	-12	GRK2 CP1=-1;FAM quench CP1=105;STEP conf=0
COc1cc(Cc2ccc(N)c(OC)c2)ccc1N	0	-2	1	-1	-12	-2	.	.	.
CC(=O)N1CCCc2cc(S(=O)(=O)CCC(=O)N3CCN(c4cccc(C)c4)C(C)C3)ccc21 (stereo not drawn)	40	50*	-2	0	33	8	26	6	.	GRK2 CP1=28;Aptamer quench 1=-2.2;FAM quench CP1=100
CCCn1nnnc1NC(=O)COc1ccc(Br)cc1	0	-5	0	-1	-1	1	.	.	.
CC[n+]1ccc(C[n+]2ccccc2)c2ccccc21	54*	97*	-2	-1	-8	-16	86*	-10	-4	GRK2 CP1=3;FAM quench CP1=95
C=CCn1c(=O)c(C(=O)Nc2ccc(C)cc2)c(O)c2ccccc21	1	-8	0	-1	1	1	.	.	.
CCCCCn1c(N)c(-c2nc3ccccc3o2)c2c([N+](=O)[O-])nn(C)c(=O)c21	0	99*	97*	83*	92*	4	73*	1	5.4*	DNMT1 confirm=0;DNMT1 interf=0;STEP conf=40*
COc1ccc(C2(SCC(N)C(=O)O)c3ccccc3-c3ccccc32)cc1 (stereo not drawn)	.	2	2	3	-31	3	.	.	.
O=C(C[C@H]1CC[C@@H]2[C@H](COC[C@@H](O)CN2Cc2ccc(Cl)cc2)O1)NCCc1ccccc1	.	.	.	-2	.	4	.	.	.
Cc1noc(C)c1NC(=O)N(C)C[C@H]1Oc2ccc(NC(=O)Nc3ccccc3)cc2C(=O)N([C@H](C)CO)C[C@@H]1C	1	65*	-3	-2	8	1	1	-10	.
Cc1ccc(C(=O)NCC(=O)N/N=C/c2cccs2)cc1C	0	2	0	0	0	2	.	.	.
COc1ccc(-c2nnc(NC(=O)c3cccs3)s2)c(OC)c1	3	96*	14	45	80*	13	67*	-16	-18	DNMT1 confirm=2;DNMT1 interf=-4
Cc1ccc(-c2nn(C)c(=O)c3ccccc23)cc1S(=O)(=O)NCCN1CCOCC1	3	15	1	0	7	1	.	.	.
O=S(=O)(Nc1ncnc2sc3c(c12)CCC3)c1cc(F)ccc1F	0	-2	0	1	3	7	.	.	.
O=C(CC1SC(N2CCCCC2)=NC1=O)Nc1ccc(C(=O)NCc2ccccc2)cc1 (stereo not drawn)	0	-5	6	1	-3	3	.	.	.
Cc1ccsc1C(=O)C1CCCN(Cc2cc(F)ccc2-n2cccn2)C1 (stereo not drawn)	1	6	-2	0	3	-6	.	.	.
CCOc1cc(/C=C2/NC(=O)NC2=O)cc(Br)c1OCc1ccc(C(=O)O)cc1	0	73*	96*	56*	-2	2	88*	-4	-50	STEP conf=23
O=C(N/N=C/c1ccc(Cl)cc1)c1ccc2c(c1)OCO2	59*	103*	93*	39	9	15	91*	-4	-26	GRK2 CP1=-9;FAM quench CP1=120;STEP conf=18
Cc1csc2nc(NC(=O)c3ccccc3)sc(=O)c12	2	87*	79*	57*	24	-7	70*	-15	-8	STEP conf=16
CCOC(=O)CC1(CC)Oc2ccccc2N1S(=O)(=O)c1ccc(C)cc1 (stereo not drawn)	.	.	.	2	.	-1	.	.	.
